Source: ChEMBL document CHEMBL1287787, “Design and synthesis of disubstituted thiophene and thiazole based inhibitors of JNK” (Bioorg Med Chem Lett, 2010)

Tests used:
[1] = biological target: Mitogen-activated protein kinase 10 (Homo sapiens, UniProt P53779); assay: Inhibition of recombinant JNK3 after 60 mins by TR-FRET assay
[2] = biological target: Mitogen-activated protein kinase 8 (Homo sapiens, UniProt P45983); assay: Inhibition of recombinant JNK1 after 60 mins by TR-FRET assay
[3] = biological target: Mitogen-activated protein kinase 9 (Homo sapiens, UniProt P45984); assay: Inhibition of recombinant JNK2 after 60 mins by TR-FRET assay
[4] = Metabolic stability in human liver microsomes assessed as compound remaining after 30 mins; format: ADME, Microsome; details: read-out: Stability
Procedure, shortened: (§1)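 Test compound incubated with mouse or human liver microsomes for 30 min. Read-out is the percent of parent compound remaining at the end of the incubation.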

[5] = Metabolic stability in mouse liver microsomes assessed as compound remaining after 30 mins; format: ADME, Microsome; details: read-out: Stability; procedure, shortened: as §1
MDR1 = assay: Permeability from apical to basolateral side of MDCK cells expressing MDR1 after 120 mins; format: ADME, cell-based, Canis lupus familiaris; details: dog, read-out: permeability
[6] = biological target: Mitogen-activated protein kinase 1 (Homo sapiens, UniProt P28482); assay: Inhibition of recombinant Erk2 after 60 mins by TR-FRET assay
[7] = biological target: Mitogen-activated protein kinase 14 (Homo sapiens, UniProt Q16539); assay: Inhibition of recombinant p38alpha after 60 mins by TR-FRET assay
Mitogen-activated protein kinase 14, sequence (Q16539 whole entry): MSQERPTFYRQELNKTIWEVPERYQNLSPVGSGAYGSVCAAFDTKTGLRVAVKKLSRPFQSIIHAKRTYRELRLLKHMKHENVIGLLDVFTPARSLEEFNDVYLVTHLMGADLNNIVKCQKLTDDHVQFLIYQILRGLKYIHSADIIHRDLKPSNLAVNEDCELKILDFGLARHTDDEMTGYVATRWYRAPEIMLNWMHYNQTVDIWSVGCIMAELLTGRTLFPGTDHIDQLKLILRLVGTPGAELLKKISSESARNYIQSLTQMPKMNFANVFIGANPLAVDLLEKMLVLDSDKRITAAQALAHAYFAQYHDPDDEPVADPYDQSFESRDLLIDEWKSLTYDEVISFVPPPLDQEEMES

Mitogen-activated protein kinase 8, sequence (P45983 whole entry): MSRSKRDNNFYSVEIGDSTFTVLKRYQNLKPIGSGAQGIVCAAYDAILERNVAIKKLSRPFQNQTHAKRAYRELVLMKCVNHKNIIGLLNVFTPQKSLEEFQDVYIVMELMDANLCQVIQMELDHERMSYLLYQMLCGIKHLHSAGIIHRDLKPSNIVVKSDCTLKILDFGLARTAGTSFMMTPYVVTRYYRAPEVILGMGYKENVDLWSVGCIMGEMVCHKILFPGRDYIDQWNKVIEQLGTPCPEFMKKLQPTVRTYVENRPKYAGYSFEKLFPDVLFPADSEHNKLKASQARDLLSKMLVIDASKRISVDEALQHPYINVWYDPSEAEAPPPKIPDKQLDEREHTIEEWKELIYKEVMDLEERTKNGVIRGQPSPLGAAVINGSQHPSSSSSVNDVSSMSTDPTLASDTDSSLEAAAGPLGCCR
Mitogen-activated protein kinase 9, sequence (P45984 whole entry): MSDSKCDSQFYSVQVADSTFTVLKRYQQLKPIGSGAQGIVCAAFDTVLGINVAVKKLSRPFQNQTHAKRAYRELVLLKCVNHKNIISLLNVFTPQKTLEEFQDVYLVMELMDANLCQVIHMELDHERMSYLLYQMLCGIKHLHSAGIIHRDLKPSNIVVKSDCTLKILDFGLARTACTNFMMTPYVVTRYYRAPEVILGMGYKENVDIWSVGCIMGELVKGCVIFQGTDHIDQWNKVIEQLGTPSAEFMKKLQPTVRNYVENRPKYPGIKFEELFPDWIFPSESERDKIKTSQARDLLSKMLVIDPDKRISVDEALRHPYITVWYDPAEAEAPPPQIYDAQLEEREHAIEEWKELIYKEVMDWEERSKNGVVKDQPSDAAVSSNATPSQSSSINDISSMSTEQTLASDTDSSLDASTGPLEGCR
Mitogen-activated protein kinase 10, sequence (P53779 whole entry): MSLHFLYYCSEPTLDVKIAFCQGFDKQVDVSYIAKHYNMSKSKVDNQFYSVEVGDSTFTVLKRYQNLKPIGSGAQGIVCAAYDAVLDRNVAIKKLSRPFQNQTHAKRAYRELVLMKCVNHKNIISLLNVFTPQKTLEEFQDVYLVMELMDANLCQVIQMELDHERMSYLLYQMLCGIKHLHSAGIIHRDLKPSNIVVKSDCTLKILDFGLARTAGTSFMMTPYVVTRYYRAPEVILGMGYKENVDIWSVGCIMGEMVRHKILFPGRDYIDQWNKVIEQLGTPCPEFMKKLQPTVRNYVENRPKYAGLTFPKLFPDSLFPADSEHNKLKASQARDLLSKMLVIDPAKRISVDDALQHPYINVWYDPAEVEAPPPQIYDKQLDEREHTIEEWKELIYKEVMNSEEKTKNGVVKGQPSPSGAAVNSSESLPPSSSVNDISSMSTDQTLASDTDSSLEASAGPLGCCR
Mitogen-activated protein kinase 1, sequence (P28482 whole entry): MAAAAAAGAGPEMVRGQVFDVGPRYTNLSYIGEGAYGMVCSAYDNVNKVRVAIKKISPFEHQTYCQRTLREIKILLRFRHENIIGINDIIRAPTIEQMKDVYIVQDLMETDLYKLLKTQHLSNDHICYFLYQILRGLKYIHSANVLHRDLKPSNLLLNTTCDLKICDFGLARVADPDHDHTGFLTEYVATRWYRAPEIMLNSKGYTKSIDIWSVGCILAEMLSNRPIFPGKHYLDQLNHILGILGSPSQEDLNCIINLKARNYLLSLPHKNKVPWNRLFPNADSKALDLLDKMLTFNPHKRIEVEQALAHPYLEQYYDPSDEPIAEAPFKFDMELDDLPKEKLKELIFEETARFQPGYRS

| IC50 [1] [µM] | IC50 [2] [µM] | IC50 [3] [µM] | remaining at 0.5 h [4] [%] | remaining at 0.5 h [5] [%] | Papp A→B at 2 h (MDR1) [×10⁻⁶ cm/s] | IC50 [6] [µM] | IC50 [7] [µM] | Structure (SMILES) |
| --- | --- | --- | --- | --- | --- | --- | --- | --- |
| 6.9 | 2 | > 50 |  |  |  |  |  | COC(=O)c1sccc1NC(=O)Cc1ccc(C(F)(F)F)cc1 |
| 9 | 26.9 | > 50 | 17 | 0 |  |  |  | O=C(Cc1cccc2ccccc12)Nc1ccsc1-n1ccnc1 |
| 0.69 | 0.46 | > 50 |  |  |  |  |  | COC(=O)c1sccc1NC(=O)Cc1ccc(-c2ccncc2)cc1 |
| 5.3 | 3.2 | 27.1 | 7 | 1 |  |  |  | O=C(Cc1cccc2ccccc12)Nc1ccsc1-c1nnco1 |
|  |  | 8.7 | 87 | 44 | 24.3 | > 50 | > 50 | COc1ccc(CC(=O)Nc2ccsc2-c2nc(N)n[nH]2)cc1 |
| 0.55 | 0.25 | 2.4 | 1 | 1 |  |  |  | Cc1n[nH]c(-c2sccc2NC(=O)Cc2cccc3ccccc23)n1 |
| 31.5 | 30.3 | > 50 | 1 | 1 |  |  |  | Cc1nc(-c2sccc2NC(=O)Cc2cccc3ccccc23)n(C)n1 |
| 29 |  |  |  |  |  |  |  | C/C(=N/O)c1sccc1NC(=O)Cc1ccccc1 |
|  |  | 11.9 | 14 | 9 |  |  |  | COc1ccc(CC(=O)Nc2ccsc2-c2ncco2)cc1 |
| 2.7 | 0.7 | 22.8 |  |  |  |  |  | COC(=O)c1sccc1NC(=O)Cc1ccccc1 |
| > 50 | > 50 | > 50 |  |  |  |  |  | COC(=O)c1scnc1NC(=O)Cc1cccc2ccccc12 |
| 1.7 | 2.1 | 13.1 |  |  |  |  |  | COC(=O)c1ccccc1NC(=O)Cc1cccc2ccccc12 |
| 5.9 | 3.4 | 15 | 71 | 8 |  | > 50 | > 50 | COc1ccc(CC(=O)Nc2ccsc2-c2nc(C(F)(F)F)n[nH]2)cc1 |
| 0.92 | 0.53 | 3 | 11 | 1 |  |  |  | O=C(Cc1cccc2ccccc12)Nc1ccsc1-c1ncn[nH]1 |
| 5.4 | 2.1 | 26.7 |  |  |  | > 50 | > 50 | COC(=O)c1n[nH]cc1NC(=O)Cc1cccc2ccccc12 |
| 42.5 | 24.1 | > 50 | 0 | 0 |  |  |  | Cn1ccc(-c2sccc2NC(=O)Cc2cccc3ccccc23)n1 |
| > 50 | > 50 | > 50 |  |  |  |  |  | CCOC(=O)c1c(C)nsc1NC(=O)Cc1cccc2ccccc12 |

More lines, now with the values behind:

| Structure (SMILES) | IC50 [1] [µM] | IC50 [2] [µM] | IC50 [3] [µM] | remaining at 0.5 h [4] [%] | remaining at 0.5 h [5] [%] | Papp A→B at 2 h (MDR1) [×10⁻⁶ cm/s] | IC50 [6] [µM] | IC50 [7] [µM] |
| --- | --- | --- | --- | --- | --- | --- | --- | --- |
| COC(=O)c1sccc1NC(=O)Cc1ccc(-n2ccnc2)cc1 | 1.6 | 1 | > 50 |  |  |  |  |  |
| COC(=O)c1nonc1NC(=O)Cc1cccc2ccccc12 | > 50 | > 50 | > 50 |  |  |  |  |  |
| COC(=O)c1nnsc1NC(=O)Cc1cccc2ccccc12 | > 50 | > 50 | > 50 |  |  |  |  |  |
| COc1ccc(CC(=O)Nc2ccsc2-n2nccn2)cc1 | 1.5 | 0.83 | 5 | 0 | 1 | 15 |  |  |
| COc1ccc(CC(=O)Nc2ccsc2-c2cn(C)cn2)cc1 | 31 | 23.9 | > 50 | 49 | 1 | 7 | > 50 | > 50 |
| COC(=O)c1cccnc1NC(=O)Cc1cccc2ccccc12 | > 50 | > 50 | > 50 |  |  |  |  |  |
| C=C(C)c1sccc1NC(=O)Cc1ccccc1 | > 50 |  |  |  |  |  |  |  |
| CC(C)OC(=O)c1sccc1NC(=O)Cc1ccccc1 | 1.4 | 0.5 | 47.7 |  |  |  |  |  |
| Cc1nnc(-c2sccc2NC(=O)Cc2cccc3ccccc23)o1 | 2.1 | 1.8 | 16.3 | 4 | 0 |  |  |  |
| COC(=O)c1cnccc1NC(=O)Cc1cccc2ccccc12 | 6.5 | 6.4 | 23.6 |  |  |  |  |  |
| COCCN(C)C(=O)c1sccc1NC(=O)Cc1ccccc1 | > 50 |  | > 50 |  |  |  |  |  |
| CC(=O)c1sccc1NC(=O)Cc1ccccc1 | 17 | 6.3 | > 50 |  |  |  |  |  |
| COCCNC(=O)c1sccc1NC(=O)Cc1ccccc1 | 3.8 | 2.3 | > 50 |  |  |  |  |  |
| O=C(Cc1ccccc1)Nc1ccsc1CO | > 50 |  |  |  |  |  |  |  |
| Cc1ccncc1NC(=O)Cc1cccc2ccccc12 | > 50 | > 50 | > 50 |  |  |  |  |  |
| COc1ccc(CC(=O)Nc2ccsc2-n2cncn2)cc1 | 45.6 | 43.6 | > 50 |  |  |  |  |  |

| Structure (SMILES) | IC50 [1] [µM] | IC50 [2] [µM] | IC50 [3] [µM] | remaining at 0.5 h [4] [%] | remaining at 0.5 h [5] [%] | Papp A→B at 2 h (MDR1) [×10⁻⁶ cm/s] | IC50 [6] [µM] | IC50 [7] [µM] |
| --- | --- | --- | --- | --- | --- | --- | --- | --- |
| COC(=O)c1sccc1NC(=O)Cc1cccc2cnccc12 | 0.61 | 0.27 | 3.1 |  |  |  | > 50 | > 50 |
| CCOC(=O)c1sccc1NC(=O)Cc1ccccc1 | 0.7 | 0.3 | 46.6 |  |  |  |  |  |
| COC(=O)c1sccc1NC(=O)Cc1cccc2ccccc12 | 1.5 | 0.4 | 14.6 |  |  |  |  |  |
| Cc1cc(-c2sccc2NC(=O)Cc2cccc3ccccc23)n[nH]1 |  |  | 1.5 | 2 | 1 |  |  |  |
| Cc1nccnc1NC(=O)Cc1cccc2ccccc12 | > 50 |  | > 50 |  |  |  |  |  |
| COc1ccc(CC(=O)Nc2ccsc2-c2c[nH]c(C)n2)cc1 | 27 | 23.4 | > 50 | 17 | 0 | 33.8 | > 50 | > 50 |
| NC(=O)c1sccc1NC(=O)Cc1ccccc1 | 4.4 | 2.6 | > 50 |  |  |  |  |  |
| COC(=O)c1cscc1NC(=O)Cc1cccc2ccccc12 | 0.9 | 0.89 | 9.9 |  |  |  |  |  |
| COC(=O)c1sccc1NC(=O)Cc1ccc2ccccc2c1 | 3.9 | 0.6 | > 50 |  |  |  |  |  |
| COC(=O)c1sccc1NC(=O)Cc1cccc2ncccc12 | 0.61 | 0.3 | 3 |  |  |  |  |  |
| COC(=O)c1sccc1NC(=O)Cc1ccccc1-c1c[nH]nn1 | 12.6 | 7 | 35 |  |  |  |  |  |
| COc1ccc(CC(=O)Nc2ccsc2N2CCOC2=O)cc1 | 37 | > 50 | > 50 | 83 | 26 | 26 |  |  |
| O=C(Cc1cccc2ccccc12)Nc1ccsc1-c1cc[nH]n1 |  |  | > 50 | 5 | 0 |  |  |  |
| COC(=O)c1sccc1NC(=O)Cc1ccc(OC)cc1 | 1 | 0.8 | 14.1 |  |  |  |  |  |
| COC(=O)c1sccc1NC(=O)Cc1ccncc1 | 17.2 | 6.6 | > 50 |  |  |  |  |  |
| COC(=O)c1sccc1NC(=O)Cc1cccs1 |  |  | 21.4 |  |  |  |  |  |
